Experimental data from ChEMBL document CHEMBL5329156, “Discovery and development of novel substituted monohydrazides as potent antifungal agents” (RSC Med Chem, 2023).
In brackets after ≈: the same amount, converted by molar mass. Activity calls are given as the source filed them. The calls are words filed in the database; no cut-off is given here.

Key:
[1] = test system: Aspergillus fumigatus; experiment: Antifungal activity against Aspergillus fumigatus NRRL 163 assessed as fungal growth inhibition by double dilution method; type: functional
[2] = test system: J774.A1; experiment: Cytotoxicity against J774A.1 cells assessed as reduction in cell viability at 31.3 microg/ml; type: toxicity, cell-based; conditions: mouse, dose 31.3 µg/ml
Outline: (§1)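 Cells in DMEM with 10% FBS and 1% Pen/Strep, seeded at 10,000 cells/well and held overnight at 37 °C, 5% CO2. Compounds added at final 31.3-0.12 µg/mL (0.05% DMSO vehicle) for 24 h. Resazurin then added for 6 h; fluorescence read at ex 560/em 590. Triton X-100 1% as positive control; values normalized to vehicle. Run in quadruplicate.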

[3] = test system: HEK293; experiment: Cytotoxicity against human HEK-293 cells assessed as reduction in cell viability at 31.3 microg/ml; type: toxicity, cell-based; conditions: dose 31.3 µg/ml; outline: as §1
[4] = test system: Candida albicans; experiment: Antifungal activity against Candida albicans ATCC 64124 assessed as fungal growth inhibition by double dilution method; type: functional
Outline: (§2)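 Broth microdilution after CLSI M27-A3/M38-A2 with minor modifications. A single colony was grown overnight in YPD at 35 °C with shaking at 200 rpm. Cells were mixed 1:1 with compound (final 0.06-31.3 µg/mL, from DMSO stocks) and incubated 48 h at 35 °C.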

[5] = test system: Aspergillus fumigatus; experiment: Antifungal activity against Aspergillus fumigatus NRRL 5109 assessed as fungal growth inhibition by double dilution method; type: functional
[6] = test system: Nakaseomyces glabratus; experiment: Antifungal activity against Candida glabrata ATCC 22019 assessed as fungal growth inhibition by double dilution method; type: functional
Outline: (§3)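 Broth microdilution after CLSI M27-A3/M38-A2 with minor changes. Single colony grown overnight in YPD at 35 °C, 200 rpm. Compound final range 0.06-31.3 µg/mL; incubated 48 h at 35 °C.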

[7] = test system: Candida albicans; experiment: Antifungal activity against Candida albicans ATCC 10231 assessed as fungal growth inhibition by double dilution method; type: functional; outline: as §3
[8] = test system: [Candida] auris; experiment: Antifungal activity against Candida auris AR Bank # 0390 assessed as fungal growth inhibition by double dilution method; type: functional; conditions: Candidozyma auris; outline: as §3
[9] = test system: Aspergillus flavus; experiment: Antifungal activity against Aspergillus flavus ATCC MYA-3631 assessed as fungal growth inhibition by double dilution method; type: functional
[10] = test system: [Candida] auris; experiment: Antifungal activity against Candida auris AR Bank # 0384 assessed as fungal growth inhibition by double dilution method; type: functional; conditions: Candidozyma auris; outline: as §3
[11] = test system: Candida albicans; experiment: Antifungal activity against itraconazole/fluconazole susceptible Candida albicans ATCC MYA-2310 assessed as fungal growth inhibition by double dilution method; type: functional; outline: as §2
[12] = test system: Nakaseomyces glabratus; experiment: Antifungal activity against Candida glabrata ATCC 2001 assessed as fungal growth inhibition by double dilution method; type: functional; outline: as §3
[13] = test system: Candida albicans; experiment: Antifungal activity against itraconazole/fluconazole resistant Candida albicans ATCC 90819 assessed as fungal growth inhibition by double dilution method; type: functional; outline: as §2
[14] = test system: Candida albicans; experiment: Antifungal activity against itraconazole/fluconazole susceptible Candida albicans ATCC MYA-2876 assessed as fungal growth inhibition by double dilution method; type: functional; outline: as §2
[15] = test system: Candida albicans; experiment: Antifungal activity against itraconazole/fluconazole resistant Candida albicans ATCC MYA-1237 assessed as fungal growth inhibition by double dilution method; type: functional; outline: as §2
[16] = test system: Candida albicans; experiment: Antifungal activity against itraconazole/fluconazole resistant Candida albicans ATCC MYA-1003 assessed as fungal growth inhibition by double dilution method; type: functional; outline: as §2
[17] = test system: Aspergillus terreus; experiment: Antifungal activity against Aspergillus terreus ATCC MYA-3633 assessed as fungal growth inhibition by double dilution method; type: functional
[18] = test system: Aspergillus fumigatus; experiment: Antifungal activity against Aspergillus fumigatus NRRL 6113 assessed as fungal growth inhibition by double dilution method; type: functional
[19] = test system: Aspergillus nidulans; experiment: Antifungal activity against Aspergillus nidulans ATCC 38163 assessed as fungal growth inhibition by double dilution method; type: functional
[20] = Cytotoxicity against human HepG2 cells assessed as cell survival at 31.3 microg/ml relative to control; type: toxicity, cell-based; conditions: at 31.3 µg/mL, read-out: Activity; outline: as §1
[21] = test system: Cryptococcus neoformans; experiment: Antifungal activity against Cryptococcus neoformans ATCC MYA-895 assessed as fungal growth inhibition by double dilution method; type: functional; outline: as §3
[22] = test system: Pichia kudriavzevii; experiment: Antifungal activity against Pichia kudriavzevii ATCC 6258 assessed as fungal growth inhibition by double dilution method; type: functional; outline: as §3
[23] = test system: Pichia kudriavzevii; experiment: Antifungal activity against Pichia kudriavzevii AR Bank # 397 assessed as fungal growth inhibition by double dilution method; type: functional; outline: as §3
[24] = test system: Kodamaea ohmeri; experiment: Antifungal activity against Kodamaea ohmeri AR Bank # 396 assessed as fungal growth inhibition by double dilution method; type: functional; outline: as §3
[25] = test system: [Candida] auris; experiment: Antifungal activity against Candida auris AR Bank # 383 assessed as fungal growth inhibition by double dilution method; type: functional; conditions: Candidozyma auris; outline: as §3
[26] = test system: [Candida] auris; experiment: Antifungal activity against Candida auris AR Bank # 382 assessed as fungal growth inhibition by double dilution method; type: functional; conditions: Candidozyma auris; outline: as §3
[27] = test system: [Candida] auris; experiment: Antifungal activity against Candida auris AR Bank # 387 assessed as fungal growth inhibition by double dilution method; type: functional; conditions: Candidozyma auris; outline: as §3
[28] = test system: Saccharomyces cerevisiae; experiment: Antifungal activity against Saccharomyces cerevisiae AR Bank # 399 assessed as fungal growth inhibition by double dilution method; type: functional; outline: as §3
[29] = test system: Candida duobushaemulonii; experiment: Antifungal activity against Candida duobushaemulonii AR Bank # 391 assessed as fungal growth inhibition by double dilution method; type: functional; conditions: Candidozyma duobushaemuli; outline: as §3
[30] = test system: [Candida] haemuloni; experiment: Antifungal activity against Candida haemulonii AR Bank # 395 assessed as fungal growth inhibition by double dilution method; type: functional; conditions: Candidozyma haemuli; outline: as §3
[31] = test system: [Candida] haemuloni; experiment: Antifungal activity against Candida haemulonii AR Bank # 393 assessed as fungal growth inhibition by double dilution method; type: functional; conditions: Candidozyma haemuli; outline: as §3
[32] = test system: Candida albicans; experiment: Antibiofilm activity against Candida albicans ATCC 10231 assessed as reduction in biofilm production at 1.96 to 3.9 microg/ml by biofilm formation assay; type: functional, organism-based; conditions: dose 1.96-3.9 µg/ml
[33] = test system: Saccharomyces cerevisiae; experiment: Antifungal activity against Saccharomyces cerevisiae AR Bank # 400 assessed as fungal growth inhibition by double dilution method; type: functional; outline: as §3
[34] = test system: Candida duobushaemulonii; experiment: Antifungal activity against Candida duobushaemulonii AR Bank # 392 assessed as fungal growth inhibition by double dilution method; type: functional; conditions: Candidozyma duobushaemuli; outline: as §3
[35] = test system: [Candida] auris; experiment: Antifungal activity against Candida auris AR Bank # 388 assessed as fungal growth inhibition by double dilution method; type: functional; conditions: Candidozyma auris; outline: as §3
[36] = test system: [Candida] auris; experiment: Antifungal activity against Candida auris AR Bank # 385 assessed as fungal growth inhibition by double dilution method; type: functional; conditions: Candidozyma auris; outline: as §3
[37] = test system: [Candida] auris; experiment: Antifungal activity against Candida auris AR Bank # 390 assessed as fungal growth inhibition by double dilution method; type: functional; conditions: Candidozyma auris; outline: as §3
[38] = test system: [Candida] auris; experiment: Antifungal activity against Candida auris AR Bank # 384 assessed as fungal growth inhibition by double dilution method; type: functional; conditions: Candidozyma auris; outline: as §3
[39] = test system: Candida duobushaemulonii; experiment: Antifungal activity against Candida duobushaemulonii AR Bank # 394 assessed as fungal growth inhibition by double dilution method; type: functional; conditions: Candidozyma duobushaemuli; outline: as §3
[40] = test system: [Candida] auris; experiment: Antifungal activity against Candida auris AR Bank # 381 assessed as fungal growth inhibition by double dilution method; type: functional; conditions: Candidozyma auris; outline: as §3
[41] = test system: [Candida] auris; experiment: Antifungal activity against Candida auris AR Bank # 389 assessed as fungal growth inhibition by double dilution method; type: functional; conditions: Candidozyma auris; outline: as §3
[42] = test system: [Candida] auris; experiment: Antifungal activity against Candida auris AR Bank # 386 assessed as fungal growth inhibition by double dilution method; type: functional; conditions: Candidozyma auris; outline: as §3
[43] = test system: HepG2; experiment: Cytotoxicity against human HepG2 cells assessed as reduction in cell viability upto 31.3 microg/ml; type: toxicity, cell-based; conditions: dose < 31.3 µg/ml; outline: as §1
[44] = test system: Clavispora lusitaniae; experiment: Antifungal activity against Clavispora lusitaniae AR Bank # 398 assessed as fungal growth inhibition by double dilution method; type: functional; outline: as §3

## O=C(NNc1cccc(F)c1)c1cnccn1
[1]
  MIC: > 31.3 µg/mL
[2]
  Activity: Non-Toxic
[3]
  Activity: Non-Toxic
[4]
  MIC: 1.95 µg/mL (≈ 8.4 µM)
[5]
  MIC: > 31.3 µg/mL
[6]
  MIC: 3.9 µg/mL (≈ 16.8 µM)
[7]
  MIC: 0.24 µg/mL (≈ 1.03 µM)
[8]
  MIC: 0.98 µg/mL (≈ 4.22 µM)
[9]
  MIC: 15.6 µg/mL (≈ 67.2 µM)
[10]
  MIC: 0.98 µg/mL (≈ 4.22 µM)
[11]
  MIC: 7.8 µg/mL (≈ 33.6 µM)
[12]
  MIC: 7.8 µg/mL (≈ 33.6 µM)
[13]
  MIC: 0.98 µg/mL (≈ 4.22 µM)
[14]
  MIC: 3.9 µg/mL (≈ 16.8 µM)
[15]
  MIC: 0.98 µg/mL (≈ 4.22 µM)
[16]
  MIC: 0.98 µg/mL (≈ 4.22 µM)
[17]
  MIC: 0.98 µg/mL (≈ 4.22 µM)
[18]
  MIC: > 31.3 µg/mL
[19]
  MIC: 0.98 µg/mL (≈ 4.22 µM)
[20]
  viability at 31.3 microg/ml: 94%
[21]
  MIC: 0.12 µg/mL (≈ 0.517 µM)
[22]
  MIC: 0.49 µg/mL (≈ 2.11 µM)

## O=C(NNc1ccc(F)cc1F)c1ccccn1
[1]
  MIC: > 31.3 µg/mL
[23]
  MIC: ≤ 0.06 µg/mL
[2]
  Activity: Non-Toxic
[3]
  Activity: Non-Toxic
[4]
  MIC: 1.95 µg/mL (≈ 7.82 µM)
[5]
  MIC: 15.6 µg/mL (≈ 62.6 µM)
[24]
  MIC: 0.98 µg/mL (≈ 3.93 µM)
[6]
  MIC: 1.95 µg/mL (≈ 7.82 µM)
[25]
  MIC: 0.49 µg/mL (≈ 1.97 µM)
[26]
  MIC: 0.49 µg/mL (≈ 1.97 µM)
[27]
  MIC: 0.12 µg/mL (≈ 0.482 µM)
[7]
  MIC: 0.12 µg/mL (≈ 0.482 µM)
[8]
  MIC: 0.12 µg/mL (≈ 0.482 µM)
[9]
  MIC: 15.6 µg/mL (≈ 62.6 µM)
[10]
  MIC: 0.49 µg/mL (≈ 1.97 µM)
[28]
  MIC: 0.49 µg/mL (≈ 1.97 µM)
[11]
  MIC: 31.3 µg/mL (≈ 126 µM)
[12]
  MIC: 0.98 µg/mL (≈ 3.93 µM)
[13]
  MIC: 0.98 µg/mL (≈ 3.93 µM)
[14]
  MIC: 0.98 µg/mL (≈ 3.93 µM)
[15]
  MIC: 0.49 µg/mL (≈ 1.97 µM)
[29]
  MIC: 0.12 µg/mL (≈ 0.482 µM)
[30]
  MIC: 0.24 µg/mL (≈ 0.963 µM)
[16]
  MIC: 0.49 µg/mL (≈ 1.97 µM)
[31]
  MIC: 0.49 µg/mL (≈ 1.97 µM)
[32]
  Activity: inactive
[17]
  MIC: 0.98 µg/mL (≈ 3.93 µM)
[33]
  MIC: 0.49 µg/mL (≈ 1.97 µM)
[34]
  MIC: 0.49 µg/mL (≈ 1.97 µM)
[35]
  MIC: 0.12 µg/mL (≈ 0.482 µM)
[36]
  MIC: 0.49 µg/mL (≈ 1.97 µM)
[18]
  MIC: 31.3 µg/mL (≈ 126 µM)
[37]
  MIC: 0.12 µg/mL (≈ 0.482 µM)
[38]
  MIC: 0.49 µg/mL (≈ 1.97 µM)
[19]
  MIC: 0.49 µg/mL (≈ 1.97 µM)
[39]
  MIC: 3.9 µg/mL (≈ 15.6 µM)
[40]
  MIC: 0.49 µg/mL (≈ 1.97 µM)
[41]
  MIC: 0.24 µg/mL (≈ 0.963 µM)
[42]
  MIC: 0.49 µg/mL (≈ 1.97 µM)
[43]
  Activity: Non-Toxic
[44]
  MIC: 1.95 µg/mL (≈ 7.82 µM)
[21]
  MIC: 0.24 µg/mL (≈ 0.963 µM)
[22]
  MIC: 0.49 µg/mL (≈ 1.97 µM)
